Structures can show the parent of a compound that is named as a salt. Where two headings read alike, the source gives them in different places.
How the values were obtained:
[1] = test system: capsaicin-sensitized mice; test: Capsaicin-induced mechanical hypersensitivity; type: in vivo, mouse
[2] = molecular target: σ1 receptor (Mus musculus, UniProt O55242); test: [3H]; type: binding
[3] = test system: mice; test: Rotarod test; type: in vivo, mouse; conditions: for Effect on rotarod latency: 45 min after s.c., mg/kg: HP 0.06, HP-Met-I 64, HP-Met-II 0.25, (−)-sulpiride 100, HP-Met-III 128, PRE-084 64; for Effect of PRE-084 on the drug's effect in the rotarod test: PRE-084 64 mg/kg s.c., HP 0.125 mg/kg, HP-Met-II 1 mg/kg s.c.
In short: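 Female CD-1 mice (25–30 g), housed at 21 ± 1°C on a 12-h light/dark cycle. Motor coordination was tested on an accelerating rotarod. Latency to fall was recorded before injection (time 0) and 45 min after s.c. dosing. PRE-084 was injected s.c. immediately before the other drug, at a separate site. Controls received an equal volume of vehicle.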

[4] = from dose–response curves, s.c., capsaicin 1 µg i.pl., 0.5 g force
[5] = naloxone 1 mg/kg s.c., morphine 0.25, HP 0.06, HP-Met-II 0.25, HP-Met-I 64 mg/kg s.c.
[6] = read-out: IC50 (concentration of unlabeled drug that inhibited the specific binding of [3H](+)-pentazocine by 50%), mouse brain membranes P2 fraction, 5 nM [3H](+)-pentazocine, 240 min, 30°C, pH 8

SMILES: OC1(c2ccc(Cl)cc2)CCNCC1 [Haloperidol metabolite I, 4-(4-chlorophenyl)-4-hydroxypiperidine]
- Emax (maximum antiallodynic effect) [1, 4]: 62.27 ± 6.99%
- Effect of PRE-084 on the antiallodynic effect of the drug ([1]; mouse, in vivo): completely and dose-dependently prevented
- Effect of naloxone on the antiallodynic effect of the drug ([1]; mouse, in vivo): did not significantly modify
- IC50 [2]: 254 ± 18.4 nM
- Effect on rotarod latency [3]: no effect

SMILES: OC(CCCN1CCC(O)(c2ccc(Cl)cc2)CC1)c1ccc(F)cc1 (stereo not drawn) [Haloperidol metabolite II, 4-(4-chlorophenyl)-α-(4-fluorophenyl)-4-hydroxy-1-piperidinebutanol]
- Emax (maximum antiallodynic effect) [1, 4]: 100%
- Effect of naloxone on the antiallodynic effect of the drug [1, 5]: did not significantly modify
- Antiallodynic effect at higher doses ([1]; s.c., HP 0.125 mg/kg, HP-Met-II 1 mg/kg): 100%
- IC50 [2]: 12.8 ± 0.69 nM
- Effect on rotarod latency [3]: no effect
- Effect of PRE-084 on the drug's effect in the rotarod test [3]: not prevented

SMILES: Cl.O=C(OCCN1CCOCC1)C1(c2ccccc2)CCCCC1 [PRE-084]
- Effect on rotarod latency [3]: devoid of any effect

SMILES: CN1CCN(CCc2ccc(Cl)c(Cl)c2)CC1.Cl.Cl [BD-1063, 1-[2-(3,4-dichlorophenyl)ethyl]-4-methylpiperazine dihydrochloride]
- Effect of PRE-084 on the antiallodynic effect of the drug ([1]; mouse, in vivo): completely antagonized

SMILES: O=C(O)CCC(=O)c1ccc(F)cc1 [Haloperidol metabolite III, p-fluorobenzoylpropionic acid]
- IC50 [2, 6]: > 10000 nM
- Effect on rotarod latency [3]: devoid of any effect

SMILES: Clc1cccc(Cl)c1N=C1NCCN1 [clonidine]
- IC50 [2]: > 10000 nM

SMILES: O=C(CCCN1CCC(O)(c2ccc(Cl)cc2)CC1)c1ccc(F)cc1 [Haloperidol, haloperidol]
- Antiallodynic effect at higher doses ([1]; mouse, in vivo): 100%
- Effect of PRE-084 on the antiallodynic effect of the drug ([1]; mouse, in vivo): dose-dependent reversion
- Effect of naloxone on the antiallodynic effect of the drug ([1]; mouse, in vivo): did not significantly modify
- Emax (maximum antiallodynic effect) ([1]; mouse, in vivo, sc): 100%
- Effect on rotarod latency [3]: no effect
- Effect of PRE-084 on the drug's effect in the rotarod test [3]: not prevented

SMILES: CN1CC[C@]23c4c5ccc(O)c4O[C@H]2[C@@H](O)C=C[C@H]3[C@H]1C5 [morphine, morphine hydrochloride]
- Effect of naloxone on the antiallodynic effect of the drug [1, 5]: reversed

SMILES: CCN1CCC[C@H]1CNC(=O)c1cc(S(N)(=O)=O)ccc1OC [(−)-Sulpiride, (−)-sulpiride]
- ED50 (dose producing half of the maximal antiallodynic effect) ([1]; mouse, in vivo): Inactive^a
- IC50 [2]: > 10000 nM
- Effect on rotarod latency [3]: devoid of any effect

SMILES: CS(=O)(=O)c1ccc(C2=C(c3ccccc3)C(=O)OC2)cc1 [rofecoxib]
- IC50 [2]: > 10000 nM

SMILES: COc1cc(CNC(=O)CCCC/C=C/C(C)C)ccc1O [capsaicin]
- Decrease in the EF50 value for inducing paw withdrawal in comparison to control mice ([1]; capsaicin 1 µg i.pl. vs DMSO-treated): 9.4 fold
- EF50 (force producing half the maximal reduction in paw withdrawal latency time) ([1]; capsaicin 1 µg i.pl., 15 min before stimulation, forces 0.05–8 g): 0.30 ± 0.02 g

SMILES: Cl.O=C(OCCN1CCOCC1)C1(c2ccccc2)CCCCC1 [PRE-084, 2-(4-morpholinethyl)1-phenylcyclohexanecarboxylate) hydrochloride]
- IC50 [2, 6]: 171 ± 18.4 nM

SMILES: NCC1(CC(=O)O)CCCCC1 [gabapentin]
- IC50 [2]: > 10000 nM
